This is an account of results in ChEMBL document CHEMBL3244009, “Potential steroidal antiestrogens” (1977).

The structures appear in SMILES notation.

In test [1] the test system is Mus musculus. Kind of test: Antiestrogenic activity in immature Tuck No. 1 mouse assessed as reduction of 17beta-estradiol-induced mean uterine weight at 1000 molar ratio of compound/17beta-estradiol, sc qd for 3 days (reference value: 25.5 +/- 1.9 mg). The test is classed as functional.
Test [2] deals with Rattus norvegicus. Kind of test: Antiestrogenic activity in immature Wistar rat assessed as reduction of 17beta-estradiol-induced mean uterine weight at 200 molar ratio of compound/17beta-estradiol, sc qd for 3 days (reference value: 64.4 +/- 3.5 mg). In kind it is functional. An outline of the steps:
(§1)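 Immature Wistar rats, randomized into groups of 5-6, injected sc daily for 3 days with arachis oil vehicle, 17β-estradiol alone or estradiol plus test compound. Estradiol and compound are given as two separate injections. Estradiol total dose […]. Read-out is uterine weight, reported as mean ± SEM in mg.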

In test [3] the target is T1, Estrogen receptor (Mus musculus) (UniProt P19785).
T1 sequence (whole entry): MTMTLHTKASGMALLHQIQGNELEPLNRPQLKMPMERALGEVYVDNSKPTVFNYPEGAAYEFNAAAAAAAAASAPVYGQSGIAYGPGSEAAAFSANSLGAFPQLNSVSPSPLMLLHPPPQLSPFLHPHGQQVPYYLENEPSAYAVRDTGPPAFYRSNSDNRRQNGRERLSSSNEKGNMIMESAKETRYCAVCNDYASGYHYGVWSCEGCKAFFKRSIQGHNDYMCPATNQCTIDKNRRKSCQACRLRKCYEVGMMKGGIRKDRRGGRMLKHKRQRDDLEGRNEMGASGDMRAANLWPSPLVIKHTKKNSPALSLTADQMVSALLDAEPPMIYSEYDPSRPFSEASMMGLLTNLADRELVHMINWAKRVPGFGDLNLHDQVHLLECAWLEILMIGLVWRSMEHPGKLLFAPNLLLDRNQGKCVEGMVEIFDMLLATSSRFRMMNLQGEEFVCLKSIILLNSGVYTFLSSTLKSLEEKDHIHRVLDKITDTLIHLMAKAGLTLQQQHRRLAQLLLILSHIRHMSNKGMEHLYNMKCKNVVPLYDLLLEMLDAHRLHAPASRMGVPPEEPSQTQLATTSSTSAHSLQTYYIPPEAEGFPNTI
Kind of test: Displacement of [6,7-3H]-17beta-estadiol from estrogen receptor in Tuck No. 1 mouse uterine cytosol at 100 molar ratio of compound/radioligand incubated 15 mins prior to radioligand addition measured after 1 hr by liquid scintillation counting relative to control. To be noted: Uterus. An outline of the steps: (§2)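 Uterine cytosol is the 105 000g, 1 h, 4-5 °C supernatant of homogenates from mice ovariectomized one week earlier, prepared in Tris 0.01 M pH 7.4 with EDTA and DTT. Compound is preincubated with cytosol 15 min at 5-7 °C, then [6,7-3H]-estradiol (0.5 × 10^-12 g mol) is added for 1 h. Samples are run on 10-30% sucrose gradients. Inhibition is calculated from 8S-peak cpm normalized to total cpm versus control.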

The target in test [4] is T1, Estrogen receptor (Mus musculus). Kind of test: Displacement of [6,7-3H]-17beta-estadiol from estrogen receptor in Tuck No. 1 mouse uterine cytosol at 1000 molar ratio of compound/radioligand incubated 15 mins prior to radioligand addition measured after 1 hr by liquid scintillation counting relative to control. To be noted: Uterus. Summed up:
as §2

For test [5] the target is unchanged. Kind of test: Displacement of [6,7-3H]-17beta-estadiol from estrogen receptor in Tuck No. 1 mouse uterine cytosol at 3.16 molar ratio of compound/radioligand incubated 15 mins prior to radioligand addition measured after 1 hr by liquid scintillation counting relative to control. As to conditions: Uterus. Summed up:
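Uteri from Tuck No. 1 mice (6 weeks old, ovariectomized, used 1 week later) pulverized and homogenized at 4 °C in 0.01 M Tris pH 7.4 with EDTA and dithiothreitol; 105000g, 1 h cytosol. Compound preincubated with cytosol 15 min at 5-7 °C, then [6,7-3H]-estradiol added for 1 h. 10-30% sucrose gradients spun 275000g, 15 h; % inhibition computed from 8S-peak cpm normalized to total gradient cpm versus control.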

The target is the same in test [6]. Kind of test: Displacement of [6,7-3H]-17beta-estadiol from estrogen receptor in Tuck No. 1 mouse uterine cytosol at 10 molar ratio of compound/radioligand incubated 15 mins prior to radioligand addition measured after 1 hr by liquid scintillation counting relative to control. To be noted: Uterus. Summed up: as §2
Test [7] concerns Mus musculus. Kind of test: Antiestrogenic activity in immature Tuck No. 1 mouse assessed as reduction of 17beta-estradiol-induced mean uterine weight at 10 molar ratio of compound/17beta-estradiol, sc qd for 3 days (reference value: 25.5 +/- 1.9 mg). In kind it is functional.
Test [8] has as its system Rattus norvegicus. Kind of test: Antiestrogenic activity in immature Wistar rat assessed as reduction of 17beta-estradiol-induced mean uterine weight at 3.16 molar ratio of compound/17beta-estradiol, sc qd for 3 days (reference value: 64.4 +/- 3.5 mg). In kind it is functional. Summed up: as §1
Test [9] has as its system Mus musculus. Kind of test: Antiestrogenic activity in immature Tuck No. 1 mouse assessed as reduction of 17beta-estradiol-induced mean uterine weight at 100 molar ratio of compound/17beta-estradiol, sc qd for 3 days (reference value: 25.5 +/- 1.9 mg). In kind it is functional.
The test system of test [10] is Rattus norvegicus. Kind of test: Antiestrogenic activity in immature Wistar rat assessed as reduction of 17beta-estradiol-induced mean uterine weight at 10 molar ratio of compound/17beta-estradiol, sc qd for 3 days (reference value: 64.4 +/- 3.5 mg). In kind it is functional. An outline of the steps: as §1
Test [11] has as its target T1, Estrogen receptor (Mus musculus). Kind of test: Displacement of [6,7-3H]-17beta-estadiol from estrogen receptor in Tuck No. 1 mouse uterine cytosol at 1 molar ratio of compound/radioligand incubated 15 mins prior to radioligand addition measured after 1 hr by liquid scintillation counting relative to control. As to conditions: Uterus. An outline of the steps:
as §2

As for `Cc1cc(O)cc2c1[C@H]1CC[C@]3(C)[C@@H](O)CC[C@H]3[C@@H]1C=C2c1ccccc1`, the Activity amounted to 32.9 mg in test [1], 97.1 mg in test [2], 87% in test [3] and 18% in test [4].

On to `CCN(CC)CCOc1ccc2c(c1)C(c1ccccc1)=C[C@@H]1[C@@H]2CC[C@]2(C)[C@@H](O)CC[C@@H]12`, for which the Activity in test [4] was found to be 101%.

On to `Cc1cc(O)cc2c1[C@H]1CC[C@]3(C)[C@@H](O)CC[C@H]3[C@@H]1CC2=O`, for which the Activity in [3] was found to be 38%; in [4], 14%.

As to `C[C@]12CC[C@@H]3c4ccc(O)cc4C(=O)C[C@H]3[C@@H]1CC[C@@H]2O`, in test [5], the Activity is 38%.

As for `C[C@]12CC[C@@H]3c4ccc(O)cc4/C(=N\N4C(=N)SCC4=O)C[C@H]3[C@@H]1CC[C@@H]2O`, the Activity in test [6] came to 84%; in test [7] it was 28.4 mg.

For the compound `CN(C)CCOc1ccc2c(c1)C(c1ccccc1)=C[C@@H]1[C@@H]2CC[C@]2(C)[C@@H](O)CC[C@@H]12`, the Activity in test [4] came to 103%.

Turning to `C[C@]12CC[C@@H]3c4ccc(O)cc4/C(=N\NC(N)=S)C[C@H]3[C@@H]1CC[C@@H]2O`, the Activity was 77.7 mg in test [8], 34.3 mg in test [9] and 54% in test [6].

With `CN(C)CCOc1ccc2c(c1)C(=O)C[C@@H]1[C@@H]2CC[C@]2(C)[C@@H](O)CC[C@@H]12`, the Activity in [4] turned out to be 66%.

In the case of `CCN(CC)CCOc1ccc2c(c1)C(Cc1ccccc1)=C[C@@H]1[C@@H]2CC[C@]2(C)[C@@H](O)CC[C@@H]12`, the Activity in test [4] came out at 89%.

Regarding `Cc1cc(OCCN(C)C)cc2c1[C@H]1CC[C@]3(C)[C@@H](O)CC[C@H]3[C@@H]1C=C2c1ccccc1`, in test [4], the Activity amounted to 88%.

In the case of `C[C@]12CC[C@@H]3c4ccc(O)cc4C(c4ccccc4)=C[C@H]3[C@@H]1CC[C@@H]2O`, the Activity amounted to 13% in test [5]; 3% in test [6]; 28.6 mg in test [7]; 74.1 mg in test [10]; 66% in [11].
